ChEMBL document CHEMBL2417486, “Exploring natural product chemistry and biology with multicomponent reactions. 5. Discovery of a novel tubulin-targeting scaffold derived from the rigidin family of marine alkaloids” (J Med Chem, 2013)
≈ marks a conversion by molar mass, not a printed value. Calls of active or inactive are those of the source. The calls are words filed in the database; no cut-off is given here.

Experiments:
[1] = tested on: HeLa; assay: Growth inhibition of human HeLa cells after 48 hrs by MTT assay; assay type: functional
Summary of the method: (§1)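 Cells seeded at 4 × 10^3 per well, grown 24 h, then treated 48 h at 0.004–100 µM from 100 or 25 mM DMSO stocks. Controls were 0.1% DMSO and phenyl arsine oxide. MTT (5 mg/mL) added for 2 h, formazan dissolved in DMSO, A490 read. […] HeLa/MCF-7 in DMEM, MES-SA lines in RPMI-1640, all with 10% FBS.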

[2] = tested on: MCF7; assay: Growth inhibition of human MCF7 cells after 48 hrs by MTT assay; assay type: functional; settings: MCF7, 48 h; summary of the method: as §1
[3] = Growth inhibition of human U373 cells after 48 hrs by MTT assay; assay type: functional, U-373MG ATCC; settings: U373 MG
[4] = Aqueous solubility of the compound by spectrophotometric analysis; assay type: physicochemical
Summary of the method: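 Compound dispersed in ultrapure water at >0.5 mg/mL; supernatant centrifuged repeatedly until no pellet remained, then diluted 1:2 (solution:DMSO). Concentration read from absorbance at peak 335–336 nm against a calibration line made in 1:2 water/DMSO, and corrected for the DMSO dilution.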

[5] = tested on: A549; assay: Growth inhibition of human A549 cells after 48 hrs by MTT assay; assay type: functional; settings: A549, 48 h
[6] = Growth inhibition of human UM-SCC-22A cells after 48 hrs by MTT assay; assay type: functional
[7] = tested on: HeLa; assay: Cell cycle arrest in human HeLa cells assessed as accumulation at G2/M phase at 1 uM after 32 hrs using Vybrant Orange staining by flow cytometry relative to control; assay type: functional, cell-based
Summary of the method: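 HeLa cells at 70–80% confluence were seeded at 2 × 10^5 per well in DMEM/10% FBS with penicillin G and streptomycin, left to adhere overnight, then treated at 1 µM for 32 h (0.1% DMSO control). Washed, trypsinized, stained 30 min at 37 °C with 10 µM Vybrant Orange in medium, then analysed by flow cytometry for DNA content.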

[8] = Growth inhibition of human UM-SCC-10B cells after 48 hrs by MTT assay; assay type: functional
[9] = Growth inhibition of human UM-SCC-10A cells after 48 hrs by MTT assay; assay type: functional; settings: UMSCC-10A
[10] = tested on: SK-MEL-28; assay: Growth inhibition of human SK-MEL-28 cells after 48 hrs by MTT assay; assay type: functional; settings: SK-MEL-28, 48 h
[11] = Growth inhibition of human Hs683 cells after 48 hrs by MTT assay; assay type: functional; settings: Hs 683, 48 h
[12] = tested on: UMSCC22B; assay: Growth inhibition of human UM-SCC-22B cells after 48 hrs by MTT assay; assay type: functional
[13] = tested on: B16-F10; assay: Growth inhibition of mouse B16F10 cells after 48 hrs by MTT assay; assay type: functional; settings: B16-F10, 48 h
[14] = molecular target: T1, Tubulin beta (Homo sapiens) (UniProt P68371+Q9H4B7+Q13509+P04350+Q3ZCM7+P07437+Q13885+Q9BVA1+Q9BUF5+A6NNZ2); assay: Inhibition of [3H] radiolabelled colchicine binding to tubulin beta (unknown origin) at 5 uM by DEAE-cellulose filter method; assay type: protein assay
[15] = molecular target: T1, Tubulin beta (Homo sapiens); assay: Inhibition of [3H] radiolabelled colchicine binding to tubulin beta (unknown origin) at 1 uM by DEAE-cellulose filter method; assay type: protein assay
[16] = Inhibition of bovine brain tubulin polymerization preincubated for 15 mins followed by GTP addition measured after 20 mins by turbidimetric analysis; parameters: species or system Bos taurus
Summary of the method: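 Bovine brain tubulin at 10 µM (1.0 mg/mL) in 0.8 M monosodium glutamate (pH 6.6 in 2 M stock) was preincubated with varying compound concentrations for 15 min at 30 °C, then cooled to 0 °C. After addition of 0.4 mM GTP, samples were warmed to 30 °C and assembly followed by turbidity at 350 nm.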

[17] = tested on: HeLa; assay: Antimitotic activity in human HeLa cells assessed as effect on spindle length at 1 to 10 nM after 3 hrs by Hoechst 33342 staining based inverted microscopic analysis; assay type: functional, cell-based
Summary of the method: (§2)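 HeLa cells grown in EMEM with 10% FBS, sodium pyruvate and sodium bicarbonate; treated 3 h with compound (DMSO stock prediluted in medium) or 0.1% DMSO carrier. Fixed in methanol at -20°C for 30 min, blocked in 3% BSA/PBS 1 h, mouse anti-tubulin plus rabbit anti-pericentrin overnight at 4 °C, Alexafluor secondaries, Hoechst 33342 for DNA; epifluorescence imaging with Apotome.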

[18] = Growth inhibition of human doxorubicin-resistant MES-SA/Dx5 cells after 48 hrs by MTT assay; assay type: functional; settings: MES-SA/Dx5, 48 h
Summary of the method: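 Cells seeded at 4 × 10^3 per well, grown 24 h, then treated 48 h at 0.004–100 µM from 100 or 25 mM DMSO stocks. Controls were 0.1% DMSO and phenyl arsine oxide. MTT (5 mg/mL) added for 2 h, formazan dissolved in DMSO, A490 read.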

[19] = tested on: HeLa; assay: Antimitotic activity in human HeLa cells assessed as interphase microtubule organization at 1 to 10 nM after 3 hrs by Hoechst 33342 staining based inverted microscopic analysis; assay type: functional, cell-based; summary of the method: as §2
[20] = Growth inhibition of human MES-SA cells after 48 hrs by MTT assay; assay type: functional; summary of the method: as §1
[21] = tested on: HeLa; assay: Antimitotic activity in human HeLa cells assessed as disruption of interphase microtubule organization at 10 to 100 nM after 3 hrs by Hoechst 33342 staining based inverted microscopic analysis; assay type: functional, cell-based; summary of the method: as §2
[22] = tested on: HeLa; assay: Antimitotic activity in human HeLa cells assessed as disruption of mitotic microtubule organization at 10 to 100 nM after 3 hrs by Hoechst 33342 staining based inverted microscopic analysis; assay type: functional, cell-based; summary of the method: as §2
[23] = tested on: HeLa; assay: Antimitotic activity in human HeLa cells assessed as mitotic microtubule organization at 1 to 10 nM after 3 hrs by Hoechst 33342 staining based inverted microscopic analysis; assay type: functional, cell-based; summary of the method: as §2

SMILES	GI50 [1] [nM]	GI50 [2] [nM]	further results
Cc1ccc(-c2ncnc3[nH]c(C(=O)c4ccccc4)c(-c4cc(Br)cc(Br)c4)c23)cc1	9000	7000	
COc1cc(-c2c(C(=O)c3ccc(Br)cc3)[nH]c3[nH]c(=O)[nH]c(=O)c23)cc(OC)c1OC	> 100000	> 100000	
N#Cc1cccc(-c2c(C(=O)c3ccc(OCc4ccccc4)cc3)[nH]c3ncnc(N)c23)c1	> 100000	> 100000	
COc1ccc(/C=C\c2cc(OC)c(OC)c(OC)c2)cc1O			inhibition [14]: 99%; inhibition [15]: 89%
O=C(c1ccc(F)cc1)c1[nH]c2[nH]cnc(=O)c2c1-c1cc(Br)cc(Br)c1	6300	800	
O=C(c1ccccc1)c1[nH]c2[nH]cnc(=O)c2c1-c1cc(Br)cs1	43000	56000	
Nc1ncnc2[nH]c(C(=O)c3ccccc3)c(-c3c(Cl)cccc3Cl)c12	> 100000	> 100000	
O=C(c1ccccc1)c1[nH]c2[nH]cnc(=O)c2c1-c1ccccc1	35	40	GI50 [3]: < 10 nM; solubility [4]: 10 µM (≈ 3.15 µg/mL); GI50 [5]: 10 nM; inhibition [14]: 88%; IC50 [16]: 1200 nM; Activity [17]: inactive; GI50 [18]: 70 nM; GI50 [10]: < 10 nM; GI50 [11]: 10 nM; Activity [19]: inactive; GI50 [20]: 30 nM; Activity [21]: Active; Activity [22]: Active; GI50 [13]: 20 nM; Activity [23]: inactive; inhibition [15]: 58%
COc1cc(-c2c(C(=O)c3ccc(O)cc3)[nH]c3[nH]c(=O)[nH]c(=O)c23)ccc1O	> 100000	> 100000	
O=C(c1ccccc1)c1[nH]c2[nH]c(=S)[nH]c(=S)c2c1-c1cc(Br)cc(Br)c1	> 100000	> 100000	
COc1cc(C(=O)c2[nH]c3[nH]c(=O)[nH]c(=O)c3c2-c2cc(OC)c(OC)c(OC)c2)ccc1OCc1ccccc1	> 100000	> 100000	
O=C(c1ccc(O)cc1)c1[nH]c2[nH]c(=O)[nH]c(=O)c2c1-c1ccc(O)cc1	> 100000	> 100000	
COc1cc(-c2c(C(=O)c3ccccc3)[nH]c3[nH]cnc(=O)c23)cc(Br)c1OC	7100	10000	
COc1ccc(C(=O)c2[nH]c3[nH]cnc(=O)c3c2-c2cc(OC)c(OC)c(OC)c2)cc1	> 100000	7000	

Continued by falling GI50 [1], values first:

GI50 [1] [nM]	GI50 [2] [nM]	SMILES	further results
4900	2200	O=C(c1ccccc1)c1[nH]c2[nH]cnc(=O)c2c1-c1c(Cl)cccc1Cl	
4000	2800	O=C(c1ccc(O)cc1)c1[nH]c2[nH]cnc(=O)c2c1-c1ccc(O)cc1	
2200	600	O=C(c1ccc(Br)cc1)c1[nH]c2[nH]cnc(=O)c2c1-c1cc(Br)cc(Br)c1	
400	300	O=C(c1ccc(O)cc1)c1[nH]c2[nH]cnc(=O)c2c1-c1ccccc1	
300	260	O=C(c1ccc(O)cc1)c1[nH]c2[nH]cnc(=O)c2c1-c1cc(Br)cc(Br)c1	
200	150	O=C(c1ccccc1)c1[nH]c2[nH]cnc(=O)c2c1-c1cccc(I)c1	
150	135	O=C(c1ccccc1)c1[nH]c2[nH]cnc(=O)c2c1-c1cccc(Br)n1	
130	60	O=C(c1ccccc1)c1[nH]c2[nH]cnc(=O)c2c1-c1cccc(Br)c1	
80	87	O=C(c1ccccc1)c1[nH]c2[nH]cnc(=O)c2c1-c1cncc(Br)c1	GI50 [3]: 30 nM; solubility [4]: 30 µM (≈ 11.9 µg/mL); GI50 [5]: 20 nM; GI50 [6]: 120 nM; Activity [7]: Active; GI50 [8]: 130 nM; GI50 [9]: 90 nM; GI50 [10]: 20 nM; GI50 [11]: 20 nM; GI50 [12]: 20 nM; GI50 [13]: 40 nM
45	53	O=C(c1ccc(OCc2ccccc2)cc1)c1[nH]c2[nH]cnc(=O)c2c1-c1ccccc1	
